From ChEMBL document CHEMBL2434966, “Novel N-4-piperazinyl-ciprofloxacin-chalcone hybrids: synthesis, physicochemical properties, anticancer and topoisomerase I and II inhibitory activity” (Eur J Med Chem, 2013)

Legend:
Assay type in all cases: functional
MDA-MB-468 = assay: Growth inhibition of human MDA-MB-468 cells after 48 hrs by sulforhodamine B assay; settings: MDA-MB-468, 48 h
Summary of the method: (§1)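 NCI five-dose screen on the full 60-cell-line panel. Cells were given 10-fold dilutions from 10^-4 to 10^-8 M with continuous 48 h exposure, and growth was read by SRB staining. Percent growth was taken from time-zero, control and treated absorbances. GI50, TGI and LC50 were then derived, the GI50 being the concentration that gives a 50% lower net protein increase than control.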

PC-3 [1] = assay: Growth inhibition of human PC3 cells after 48 hrs by sulforhodamine B assay; settings: PC-3, 48 h; summary of the method: as §1
UO-31 = assay: Growth inhibition of human UO31 cells after 48 hrs by sulforhodamine B assay; settings: UO-31, 48 h
Summary of the method: (§2)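 NCI 60-cell panel, five concentrations (10-fold dilutions, 0.01–100 µM), 48 h continuous exposure; SRB protein stain read spectrophotometrically. Percent growth from time-zero, untreated-control and treated absorbances. GI50 is the concentration giving 50% lower net protein increase than control. Values beyond the tested range are reported as more or less than the highest or lowest concentration.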

SN12C [2] = assay: Growth inhibition of human SN12C cells after 48 hrs by sulforhodamine B assay; summary of the method: as §1
TK-10 = assay: Growth inhibition of human TK10 cells after 48 hrs by sulforhodamine B assay; settings: TK-10, 48 h; summary of the method: as §2
A498 = assay: Growth inhibition of human A498 cells after 48 hrs by sulforhodamine B assay; settings: A498, 48 h
Summary of the method: (§3)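 NCI 60-panel five-dose test at 10-fold dilutions, 10^-4 to 10^-8 M, with 48 h continuous exposure and SRB protein read-out. Percent growth derived from time-zero, untreated-control and treated absorbances. GI50 is the concentration where [(Ti-Tz)/(C-Tz)]×100 = 50. TGI is taken at Ti = Tz. LC50 is taken at [(Ti-Tz)/Tz]×100 = -50.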

[3] = Growth inhibition of human NCI-ADR-RES cells after 48 hrs by sulforhodamine B assay; summary of the method: as §1
IGROV-1 = assay: Growth inhibition of human IGROV1 cells after 48 hrs by sulforhodamine B assay; settings: IGROV-1, 48 h; summary of the method: as §3
MDA-MB-435 [4] = assay: Growth inhibition of human MDA-MB-435 cells after 48 hrs by sulforhodamine B assay; settings: MDA-MB-435, 48 h; summary of the method: as §1
SW-620 = assay: Growth inhibition of human SW620 cells after 48 hrs by sulforhodamine B assay; settings: SW-620, 48 h; summary of the method: as §2
COLO 205 = assay: Growth inhibition of human COLO205 cells after 48 hrs by sulforhodamine B assay; settings: COLO 205, 48 h; summary of the method: as §3
RPMI-8226 = assay: Growth inhibition of human RPMI8226 cells after 48 hrs by sulforhodamine B assay; settings: RPMI-8226, 48 h; summary of the method: as §1
CCRF-CEM = assay: Growth inhibition of human CCRF-CEM cells after 48 hrs by sulforhodamine B assay; summary of the method: as §3
[5] = Growth inhibition of human Hs 578T cells assessed as cell growth at 10^-5 M after 48 hrs by sulforhodamine B assay; settings: read-out: Activity
Summary of the method: (§4)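 NCI 60-cell-line primary screen. Single concentration of 10^-5 M, 48 h incubation. End point by sulforhodamine B protein staining read spectrophotometrically. Reported as percent growth of treated cells relative to untreated control cells.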

PC-3 [6] = assay: Growth inhibition of human PC3 cells assessed as cell growth at 10^-5 M after 48 hrs by sulforhodamine B assay; settings: PC-3, 48 h, read-out: Activity
Summary of the method: (§5)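 NCI 60-cell-line primary one-dose screen. Cells were exposed to a single 10^-5 M concentration for 48 h. The end point was sulforhodamine B protein staining, read spectrophotometrically. Results are reported as percent growth of treated cells relative to untreated control cells.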

SN12C [7] = assay: Growth inhibition of human SN12C cells assessed as cell growth at 10^-5 M after 48 hrs by sulforhodamine B assay; settings: read-out: Activity; summary of the method: as §5
SK-OV-3 = assay: Growth inhibition of human SKOV3 cells assessed as cell growth at 10^-5 M after 48 hrs by sulforhodamine B assay; settings: SK-OV-3, 48 h, read-out: Activity; summary of the method: as §5
UACC-257 = assay: Growth inhibition of human UACC257 cells assessed as cell growth at 10^-5 M after 48 hrs by sulforhodamine B assay; settings: UACC-257, 48 h, read-out: Activity
Summary of the method: (§6)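 NCI primary one-dose screen: single concentration of 10^-5 M added to culture, 48 h incubation, SRB protein-dye endpoint. Percent growth of treated cells measured spectrophotometrically against untreated controls.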

MDA-MB-435 [8] = assay: Growth inhibition of human MDA-MB-435 cells assessed as cell growth at 10^-5 M after 48 hrs by sulforhodamine B assay; settings: MDA-MB-435, 48 h, read-out: Activity; summary of the method: as §5
U-251 = assay: Growth inhibition of human U251 cells assessed as cell growth at 10^-5 M after 48 hrs by sulforhodamine B assay; settings: U-251, 48 h, read-out: Activity; summary of the method: as §6
SF-539 = assay: Growth inhibition of human SF539 cells assessed as cell growth at 10^-5 M after 48 hrs by sulforhodamine B assay; settings: SF-539, 48 h, read-out: Activity; summary of the method: as §5
SF-295 = assay: Growth inhibition of human SF295 cells assessed as cell growth at 10^-5 M after 48 hrs by sulforhodamine B assay; settings: SF-295, 48 h, read-out: Activity; summary of the method: as §5
HT-29 = assay: Growth inhibition of human HT-29 cells assessed as cell growth at 10^-5 M after 48 hrs by sulforhodamine B assay; settings: HT-29, 48 h, read-out: Activity; summary of the method: as §4
HCT-116 = assay: Growth inhibition of human HCT116 cells assessed as cell growth at 10^-5 M after 48 hrs by sulforhodamine B assay; settings: HCT-116, 48 h, read-out: Activity; summary of the method: as §4
NCI-H226 = assay: Growth inhibition of human NCI-H226 cells assessed as cell growth at 10^-5 M after 48 hrs by sulforhodamine B assay; settings: NCI-H226, 48 h, read-out: Activity; summary of the method: as §5
K562 = assay: Growth inhibition of human K562 cells assessed as cell growth at 10^-5 M after 48 hrs by sulforhodamine B assay; settings: K562, 48 h, read-out: Activity; summary of the method: as §4
[9] = read-out: LC50 (the source's name)

SMILES: O=C(CN1CCN(c2cc3c(cc2F)c(=O)c(C(=O)O)cn3C2CC2)CC1)Nc1ccc(C(=O)/C=C/c2ccccc2)cc1
- GI50 (MDA-MB-468): 2.45 µM
- LC50 (concentration killing 50% of starting cells) (MDA-MB-468): > 100 µM
- TGI (MDA-MB-468): 23.2 µM
- GI50 (PC-3 [1]): 3.16 µM
- LC50 (PC-3 [1]): > 100 µM
- TGI (PC-3 [1]): > 100 µM
- GI50 (UO-31): 2.78 µM
- LC50 (concentration killing 50% of cells) (UO-31): > 100 µM
- TGI (UO-31): 45.4 µM
- GI50 (SN12C [2]): 3.02 µM
- LC50 (lethal concentration, 50% net cell kill) (SN12C [2]): > 100 µM
- TGI (SN12C [2]): > 100 µM
- GI50 (TK-10): 4.19 µM
- TGI (TK-10): > 100 µM
- CC50 (TK-10; [9]): > 100 µM
- GI50 (A498): 1.28 µM
- LC50 (concentration killing 50% of starting cells) (A498): > 100 µM
- TGI (A498): 7.37 µM
- GI50 [3]: 9.75 µM
- TGI [3]: > 100 µM
- CC50 [3, 9]: > 100 µM
- GI50 (IGROV-1): 3.67 µM
- LC50 (concentration giving 50% net cell kill) (IGROV-1): > 100 µM
- TGI (IGROV-1): > 100 µM
- GI50 (MDA-MB-435 [4]): 2.94 µM
- LC50 (MDA-MB-435 [4]): > 100 µM
- TGI (MDA-MB-435 [4]): > 100 µM
- GI50 (SW-620): 3.8 µM
- TGI (SW-620): > 100 µM
- CC50 (SW-620; [9]): > 100 µM
- GI50 (COLO 205): 36.3 µM
- LC50 (lethal concentration, 50% net cell kill) (COLO 205): > 100 µM
- TGI (COLO 205): > 100 µM
- GI50 (RPMI-8226): 2.52 µM
- TGI (RPMI-8226): 6.73 µM
- CC50 (RPMI-8226; [9]): > 100 µM
- GI50 (CCRF-CEM): 4.09 µM
- LC50 (concentration giving 50% net cell kill) (CCRF-CEM): > 100 µM
- TGI (CCRF-CEM): > 100 µM
- growth at 10 µM [5]: 51.9%
- growth at 10 µM (PC-3 [6]): 55.2%
- growth at 10 µM (SN12C [7]): 11.3%
- growth at 10 µM (SK-OV-3): 93.6%
- growth at 10 µM (UACC-257): 61.1%
- growth at 10 µM (MDA-MB-435 [8]): 19.2%
- growth at 10 µM (U-251): 14.9%
- growth at 10 µM (SF-539): 26.2%
- growth at 10 µM (SF-295): 15.2%
- growth at 10 µM (HT-29): 11.4%
- growth at 10 µM (HCT-116): -83.6%
- growth at 10 µM (NCI-H226): 57.4%
- growth at 10 µM (K562): 14.2%
